The nature of data set [1]: folding enthalpy; higher = less favourable; fluorescence melt of hairpins on a sequencing array, two-state fit. Particulars: sodium 0.088 M. The method in brief:
(§1)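 In 50 mM Na-HEPES pH 8.0 containing 25 mM NaCl, hairpins from the library on a sequenced MiSeq flow cell were imaged for Cy3 fluorescence at 2.5 °C steps up to 60 °C, with Cy3 and quencher oligos annealed. After normalisation to pre-quench Cy3 and to control constructs, two-state fits with bootstrapping gave melting temperature and folding enthalpy. Four replicates were combined by inverse-variance weighting, and fitted temperatures were shifted up by 9.35 °C to match UV melts.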

A short description of data set [2]: melting temperature; fluorescence melt of hairpins on a sequencing array, two-state fit, raised by 9.35 °C to match UV melts. Particulars: sodium 0.088 M. The method in brief: as §1

For GATCTAGTGGTAGATC ((((((....)))))), the folding enthalpy in data set [1] is -28 kcal/mol. For the same sequence, the Tm in data set [2] was 38 °C.
GATCTAGTGTTAGATC ((((((....)))))): in data set [1], the folding enthalpy is -30 kcal/mol. Moreover, in data set [2], the Tm worked out at 40.6 °C.
For GATCTATAACTAGATC ((((((....)))))), the folding enthalpy in data set [1] was -34.2 kcal/mol. In addition, in data set [2], the Tm came out at 36.7 °C.
For GATCTATACATAGATC ((((((....)))))), the folding enthalpy in data set [1] is -37.1 kcal/mol. Moreover, the Tm in data set [2] was found to be 46.4 °C.
The like results for GATCTATACGTAGATC ((((((....)))))) were, in that order, -40.1 kcal/mol and 45.3 °C.
The like results for GATCTATAGATAGATC ((((((....)))))) were, in that order, -32.6 kcal/mol and 39.9 °C.
Turning to GATCTATCAATAGATC ((((((....)))))), in data set [1], the folding enthalpy was -33.6 kcal/mol. Besides, the Tm in data set [2] was 42.8 °C.
The like results for GATCTATCCCTAGATC ((((((....)))))) were, in that order, -32.4 kcal/mol and 41.4 °C.
The like results for GATCTATCCTTAGATC ((((((....)))))) were, in that order, -34.1 kcal/mol and 44.4 °C.
The like results for GATCTATCTTTAGATC ((((((....)))))) were, in that order, -24.1 kcal/mol and 43.1 °C.
On to GATCTATGGTTAGATC ((((((....)))))), for which the folding enthalpy in data set [1] is -36 kcal/mol. In addition, the Tm in data set [2] stood at 41.5 °C.
For GATCTATGTTTAGATC ((((((....)))))), the folding enthalpy in data set [1] was -32.9 kcal/mol. Also, the Tm in data set [2] came to 43.9 °C.
The like results for GATCTCAACTGAGATC ((((((....)))))) were, in that order, -44.1 kcal/mol and 52.1 °C.
In the case of GATCTCAAGAGAGATC ((((((....)))))), the folding enthalpy in data set [1] was -32.5 kcal/mol. For the same sequence, the Tm in data set [2] was 49.4 °C.
The like results for GATCTCAAGCGAGATC ((((((....)))))) were, in that order, -37.6 kcal/mol and 50.4 °C.
Turning to GATCTCACATGAGATC ((((((....)))))), the folding enthalpy in data set [1] was -40.1 kcal/mol. In data set [2], the Tm was 52.5 °C.
The like results for GATCTCACCAGAGATC ((((((....)))))) were, in that order, -31.9 kcal/mol and 54.5 °C.
The like results for GATCTCACGAAAGTGATC (((..(((....)))))) were, in that order, -9.7 kcal/mol and 30.2 °C.
GATCTCACGGAGATC ((((((...)))))): in data set [1], the folding enthalpy was -41.9 kcal/mol. Moreover, the Tm in data set [2] came to 54.1 °C.
The like results for GATCTCATGGAGATC ((((((...)))))) were, in that order, -33.9 kcal/mol and 54 °C.
As for GATCTCATTGGAGATC ((((((....)))))), the folding enthalpy in data set [1] is -38.7 kcal/mol. In addition, the Tm in data set [2] came out at 52.2 °C.
As to GATCTCCAAGGAGATC ((((((....)))))), the folding enthalpy in data set [1] was -35 kcal/mol. Also, in data set [2], the Tm was 55.7 °C.
The like results for GATCTCCAGAGAGATC ((((((....)))))) were, in that order, -38.8 kcal/mol and 52 °C.
The like results for GATCTCCAGTGAGATC ((((((....)))))) were, in that order, -32 kcal/mol and 50.7 °C.
Turning to GATCTCCCAAGAGATC ((((((....)))))), the folding enthalpy in data set [1] is -34.3 kcal/mol. For the same sequence, the Tm in data set [2] stood at 53.4 °C.
The like results for GATCTCCCAGAGATC ((((((...)))))) were, in that order, -40 kcal/mol and 53.5 °C.
The like results for GATCTCCCCGGAGATC ((((((....)))))) were, in that order, -35.1 kcal/mol and 57.6 °C.
For the sequence GATCTCCCTCGAGATC ((((((....)))))), the folding enthalpy in data set [1] is -41.1 kcal/mol. Also, in data set [2], the Tm was 51.7 °C.
The like results for GATCTCCCTTGAGATC ((((((....)))))) were, in that order, -39.4 kcal/mol and 52.6 °C.
The like results for GATCTCCGAAAGGAATC (((.(((....)))))) were, in that order, -14.4 kcal/mol and 33.3 °C.
Consider GATCTCCGAAAGGACATC (((.(((....))).))), for which, in data set [1], the folding enthalpy is -17 kcal/mol. Further, the Tm in data set [2] came out at 30.4 °C.
Regarding GATCTCCGGGAGATC ((((((...)))))), the folding enthalpy in data set [1] is -39.7 kcal/mol. For the same sequence, the Tm in data set [2] stood at 52.8 °C.
The like results for GATCTCCTACGAGATC ((((((....)))))) were, in that order, -34.5 kcal/mol and 52.4 °C.
As for GATCTCCTATGAGATC ((((((....)))))), in data set [1], the folding enthalpy was -39.2 kcal/mol. The Tm in data set [2] is 53.4 °C.
The like results for GATCTCCTCGAGATC ((((((...)))))) were, in that order, -38.6 kcal/mol and 54.5 °C.
Consider GATCTCCTGTGAGATC ((((((....)))))), for which the folding enthalpy in data set [1] was -45.7 kcal/mol. For the same sequence, the Tm in data set [2] was 52.5 °C.
Regarding GATCTCCTTAGAGATC ((((((....)))))), the folding enthalpy in data set [1] is -37.1 kcal/mol. For the same sequence, in data set [2], the Tm was 56.4 °C.
The like results for GATCTCCTTCGAGATC ((((((....)))))) were, in that order, -42.5 kcal/mol and 52.1 °C.

Source of the values: the array DNA melting data of Ke et al. (doi:10.1101/2024.01.08.574731).
